# Results from PMC6263297 (Drug Design, Development and Therapy, 2018).
# Where two headings read alike, the source gives them in different places.
# Legend:
# [1] = tested on: acute exacerbations of COPD; settings: treated over 4 weeks; cited from earlier work
# patients with asthma = settings: oral 0.10, 0.25, and 0.50 mg once daily; cited from earlier work
# [2] = type: in vivo, human (healthy Chinese volunteers); settings: single doses over the range 0.25–0.50 mg
# [3] = Safety assessment: treatment-related adverse events; type: in vivo, human (healthy Chinese volunteers)
# Method in brief: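 The same 12 volunteers received three single-dose periods (0.25, 0.375, 0.5 mg orally after >10 h fast, 10-day washouts), then 0.375 mg once daily for 11 days. Adverse events were collected by interview and monitoring and graded for relation to treatment (probably/possibly). Vital signs, physical examination, clinical laboratory tests and ECG were done at screening and at study completion.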
# [4] = cited from earlier work
# [5] = cited from earlier work; remark: listed apart in the source
# PDE4 enzyme = settings: in vitro; cited from earlier work
# [6] = single and multiple oral doses, all subjects
# [7] = single- and multiple-dose studies together
# [8] = after receiving 0.5 mg roflumilast
structure (smiles),measurement,setting,value
O=C(Nc1c(Cl)cncc1Cl)c1ccc(OC(F)F)c(OCC2CC2)c1 [Roflumilast],percentage of sputum neutrophils,[1],statistically significant greater reduction
same,sputum myeloperoxidase concentration,[1],statistically significant greater reduction
same,effect on forced expiratory volume in 1 second,patients with asthma,statistically significant effects with dose-related increases from baseline
same,mean t1/2 over the three single-dose groups,[2],~ 20 hours
same,number of TRAEs reported,[3]; 0.25 mg single dose,Seven
same,number of TRAEs reported,[3]; 0.375 mg multiple doses,25
same,serious adverse events,[3]; across the trial,no serious adverse events
same,overall safety and tolerability,"[3]; healthy Chinese volunteers, single doses 0.25–0.5 mg and multiple doses 0.375 mg",safe and well-tolerated
same,Any adverse event: number of subjects (%) reporting TRAEs,[3]; multiple doses 0.375 mg (n=12),12 subjects (%)
same,number of TRAEs of moderate degree,[3]; presenting as acute gastroenteritis,one
same,number of TRAEs of severe degree,[3]; presenting as diarrhea,one
same,"Diarrhea, share of subjects",[3]; [6],30.8%
same,"Dizziness, share of subjects",[3]; [6],53.8%
same,"Elevated creatine kinase level, share of subjects",[3]; [6],15.4%
same,"Elevated total bilirubin level, share of subjects",[3]; [6],15.4%
same,"Headache, share of subjects",[3]; [6],23.1%
same,"Nausea, share of subjects",[3]; [6],53.8%
same,"Upper respiratory tract infection, share of subjects",[3]; [6],23.1%
same,number of TRAEs of mild degree,[3]; [7],Forty-six
same,total number of treatment-related adverse events,[3]; [7],48
same,effective half-life (t1/2),[4]; after dosing of 0.5 mg roflumilast,8 to 31 h
same,effect of food intake on Cmax (decrease),[4]; food intake,~ 40%
same,effect of food intake on Tmax (delay),[4]; food intake,1 h
same,effect of food intake on the total inhibitory activity of PDE4,[4]; food intake,does not affect
same,number of AEs reported,[5]; 15 subjects after receiving 0.5 mg roflumilast,59
same,"Abdominal discomfort, share of subjects",[5]; [8],20%
same,"Headache, share of subjects",[5]; [8],46.7%
same,"Nausea, share of subjects",[5]; [8],20%
same,subjects who exited the study because of AEs,"[5]; of 19 subjects, erectile dysfunction, visual flicker, blurred vision",2 subjects
same,potency upon inhibition of the PDE4 enzyme relative to roflumilast N-oxide,PDE4 enzyme,three times more potent
